Laboratory results published in ChEMBL document CHEMBL4138301, “Discovery of Tetralones as Potent and Selective Inhibitors of Acyl-CoA:Diacylglycerol Acyltransferase 1” (ACS Med Chem Lett, 2018).
Values after ≈ are worked out from the molar mass of the structure shown. One block for each compound: values may come before it.

Legend:
[1] = Kinetic solubility of the compound in pION buffer at pH 7.4 measured after 18 hrs; assay type: physicochemical; settings: read-out: Kinetic_solubility
[2] = target: T1, Diacylglycerol O-acyltransferase 1 (Mus musculus) (UniProt Q9Z2A7); assay: Inhibition of DGAT1 in mouse C2C12 cells at 300 nM using [14C] oleic acid as substrate measured after 20 mins by phosphorimaging method relative to control; assay type: cell-based
T1 sequence (whole entry): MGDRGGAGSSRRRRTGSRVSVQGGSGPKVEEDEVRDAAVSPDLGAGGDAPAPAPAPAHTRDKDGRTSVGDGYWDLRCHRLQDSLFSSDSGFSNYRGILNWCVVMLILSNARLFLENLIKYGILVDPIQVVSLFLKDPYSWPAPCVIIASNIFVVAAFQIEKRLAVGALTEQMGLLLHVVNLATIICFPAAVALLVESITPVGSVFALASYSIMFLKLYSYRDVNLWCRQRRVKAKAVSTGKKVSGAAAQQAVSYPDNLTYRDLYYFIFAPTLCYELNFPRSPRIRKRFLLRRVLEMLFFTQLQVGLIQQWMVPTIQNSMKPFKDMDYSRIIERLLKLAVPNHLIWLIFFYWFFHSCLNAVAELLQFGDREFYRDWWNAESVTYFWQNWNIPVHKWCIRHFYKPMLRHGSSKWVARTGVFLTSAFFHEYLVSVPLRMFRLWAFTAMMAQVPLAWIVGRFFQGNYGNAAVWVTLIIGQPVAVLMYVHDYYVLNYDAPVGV

[3] = target: Diacylglycerol O-acyltransferase 1 (Homo sapiens) (UniProt O75907); assay: Inhibition of recombinant human DGAT1 expressed in baculovirus infected Sf9 insect microsomal membranes at 10 uM using C10-DAG and C10-CoA as substrate pretreated for 15 mins followed by substrate addition measured after 60 mins by CPM dye based fluorescence assay relative to control
[4] = Oral bioavailability in Sprague-Dawley rat at 2 mg/kg; assay type: ADME, organism-based; settings: in vivo
Summary of the method: (§1)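 Male animals, n = 3 per species: C57BL/6J mouse at 2.2 mg/kg IV and 2.7 mg/kg PO; Sprague–Dawley rat at 1 mg/kg IV and 2 mg/kg PO; Beagle dog at 1.8 mg/kg IV and 5.3 mg/kg PO. Plasma clearance, Vss, IV half-life and oral %F were derived from the plasma profiles.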

Salmonella typhimurium [5] = assay: Mutagenicity in Salmonella typhimurium TA1535 in presence of S9 fraction by Ames test; assay type: toxicity, organism-based; settings: salmonella enterica subsp. enterica serovar typhimurium
Salmonella typhimurium [6] = assay: Mutagenicity in Salmonella typhimurium TA1537 in presence of S9 fraction by Ames test; assay type: toxicity, organism-based; settings: salmonella enterica subsp. enterica serovar typhimurium
Salmonella typhimurium [7] = assay: Mutagenicity in Salmonella typhimurium TA98 in presence of S9 fraction by Ames test; assay type: toxicity, organism-based; settings: salmonella enterica subsp. enterica serovar typhimurium
Salmonella typhimurium [8] = assay: Mutagenicity in Salmonella typhimurium TA100 in presence of S9 fraction by Ames test; assay type: toxicity, organism-based; settings: salmonella enterica subsp. enterica serovar typhimurium
Escherichia coli [9] = assay: Mutagenicity in Escherichia coli WP2uvrA in presence of S9 fraction by Ames test; assay type: toxicity, organism-based
Salmonella typhimurium [10] = assay: Mutagenicity in Salmonella typhimurium TA1535 in absence of S9 fraction by Ames test; assay type: toxicity, organism-based; settings: salmonella enterica subsp. enterica serovar typhimurium
Salmonella typhimurium [11] = assay: Mutagenicity in Salmonella typhimurium TA1537 in absence of S9 fraction by Ames test; assay type: toxicity, organism-based; settings: salmonella enterica subsp. enterica serovar typhimurium
Salmonella typhimurium [12] = assay: Mutagenicity in Salmonella typhimurium TA98 in absence of S9 fraction by Ames test; assay type: toxicity, organism-based; settings: salmonella enterica subsp. enterica serovar typhimurium
Salmonella typhimurium [13] = assay: Mutagenicity in Salmonella typhimurium TA100 in absence of S9 fraction by Ames test; assay type: toxicity, organism-based; settings: salmonella enterica subsp. enterica serovar typhimurium
Escherichia coli [14] = assay: Mutagenicity in Escherichia coli WP2uvrA in absence of S9 fraction by Ames test; assay type: toxicity, organism-based
[15] = Plasma clearance in C57BL/6J mouse at 2.2 mg/kg, iv or 2.7 mg/kg, po; assay type: ADME, organism-based; summary of the method: as §1
[16] = Volume of distribution at steady state in C57BL/6J mouse at 2.2 mg/kg, iv or 2.7 mg/kg, po; assay type: ADME, organism-based; settings: in vivo, read-out: Vdss
Summary of the method: (§2)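 Male animals, n = 3 per species. Each was given a single intravenous dose and a separate oral dose, at the species-specific levels in the line. Plasma clearance, steady-state volume of distribution, IV half-life and oral bioavailability were derived from these studies.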

[17] = Half life in C57BL/6J mouse at 2.2 mg/kg, iv; assay type: ADME, organism-based; settings: in vivo; summary of the method: as §1
[18] = Oral bioavailability in C57BL/6J mouse at 2.7 mg/kg; assay type: ADME, organism-based; settings: in vivo; summary of the method: as §1
[19] = Plasma clearance in Sprague-Dawley rat at 1 mg/kg, iv or 2 mg/kg, po; assay type: ADME, organism-based; summary of the method: as §1
[20] = Volume of distribution at steady state in Sprague-Dawley rat at 1 mg/kg, iv or 2 mg/kg, po; assay type: ADME, organism-based; settings: in vivo, read-out: Vdss; summary of the method: as §2
[21] = Half life in Sprague-Dawley rat at 1 mg/kg, iv; assay type: ADME, organism-based; settings: in vivo; summary of the method: as §1
[22] = Plasma clearance in Beagle dog at 1.8 mg/kg, iv or 5.3 mg/kg, po; assay type: ADME, organism-based, Canis lupus familiaris; summary of the method: as §1
[23] = Volume of distribution at steady state in Beagle dog at 1.8 mg/kg, iv or 5.3 mg/kg, po; assay type: ADME, organism-based, Canis lupus familiaris; settings: in vivo, read-out: Vdss; summary of the method: as §2
[24] = Half life in Beagle dog at 1.8 mg/kg, iv; assay type: ADME, organism-based, Canis lupus familiaris; settings: in vivo; summary of the method: as §1
[25] = Oral bioavailability in Beagle dog at 5.3 mg/kg; assay type: ADME, organism-based, Canis lupus familiaris; settings: in vivo; summary of the method: as §1
Mus musculus [26] = assay: In vivo inhibition of DGAT1 in corn oil-induced Swiss albino mouse hypertriglyceridemia model assessed as reduction in plasma triglyceride level at 0.03 mg/kg, po pretreated for 30 mins followed by coil oil challenge measured after 2.5 hrs relative to control; assay type: functional
Summary of the method: (§3)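 Male Swiss Albino mice were fasted overnight, then dosed orally at 0.03, 0.1, 0.3, 1, 3 or 10 mg/kg. Thirty minutes later they received an oral corn oil bolus of 5 mL/kg.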

Mus musculus [27] = assay: In vivo inhibition of DGAT1 in corn oil-induced Swiss albino mouse hypertriglyceridemia model assessed as reduction in plasma triglyceride level at 0.1 mg/kg, po pretreated for 30 mins followed by coil oil challenge measured after 2.5 hrs relative to control; assay type: functional; summary of the method: as §3
Mus musculus [28] = assay: In vivo inhibition of DGAT1 in corn oil-induced Swiss albino mouse hypertriglyceridemia model assessed as reduction in plasma triglyceride level at 0.3 mg/kg, po pretreated for 30 mins followed by coil oil challenge measured after 2.5 hrs relative to control; assay type: functional; summary of the method: as §3
Mus musculus [29] = assay: In vivo inhibition of DGAT1 in corn oil-induced Swiss albino mouse hypertriglyceridemia model assessed as reduction in plasma triglyceride level at 1 mg/kg, po pretreated for 30 mins followed by coil oil challenge measured after 2.5 hrs relative to control; assay type: functional; summary of the method: as §3
Mus musculus [30] = assay: In vivo inhibition of DGAT1 in corn oil-induced Swiss albino mouse hypertriglyceridemia model assessed as reduction in plasma triglyceride level at 3 mg/kg, po pretreated for 30 mins followed by coil oil challenge measured after 2.5 hrs relative to control; assay type: functional; summary of the method: as §3
Mus musculus [31] = assay: In vivo inhibition of DGAT1 in corn oil-induced Swiss albino mouse hypertriglyceridemia model assessed as reduction in plasma triglyceride level at 10 mg/kg, po pretreated for 30 mins followed by coil oil challenge measured after 2.5 hrs relative to control; assay type: functional; summary of the method: as §3
Mus musculus [32] = species: Mus musculus; assay: animal or person; settings: Swiss, po

Sequence of Diacylglycerol O-acyltransferase 1 (Homo sapiens) (O75907 whole entry): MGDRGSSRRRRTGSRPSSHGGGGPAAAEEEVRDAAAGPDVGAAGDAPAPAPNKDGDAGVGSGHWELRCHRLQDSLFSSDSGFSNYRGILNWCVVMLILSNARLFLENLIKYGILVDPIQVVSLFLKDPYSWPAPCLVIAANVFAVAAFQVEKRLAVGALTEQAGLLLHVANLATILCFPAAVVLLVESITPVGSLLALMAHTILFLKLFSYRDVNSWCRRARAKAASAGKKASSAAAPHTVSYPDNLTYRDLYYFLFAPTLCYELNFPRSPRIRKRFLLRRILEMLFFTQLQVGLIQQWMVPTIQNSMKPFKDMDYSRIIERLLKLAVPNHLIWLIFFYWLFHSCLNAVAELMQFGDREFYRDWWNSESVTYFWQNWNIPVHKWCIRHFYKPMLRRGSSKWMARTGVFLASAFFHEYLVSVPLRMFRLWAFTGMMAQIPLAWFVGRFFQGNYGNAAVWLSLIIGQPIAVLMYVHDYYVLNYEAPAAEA

- solubility kinetic at 18 h [1]: 88 µg/mL (≈ 172 µM)
- inhibition [2]: 27%
SMILES: CC[C@]1(CC(=O)O)CCc2cc(-c3ccc(NC(=O)Nc4cccc(C(F)(F)F)c4)cc3)ccc2C1=O

- solubility kinetic at 18 h [1]: 31 µg/mL (≈ 71.7 µM)
- inhibition [3]: 84%
SMILES: O=C(O)CC1(F)CCc2cc(-c3ccc(NC(=O)Nc4ccccc4)cc3)ccc2C1=O (configuration not stated)

- solubility kinetic at 18 h [1]: 56 µg/mL (≈ 98.9 µM)
- bioavailability [4]: 25%
SMILES: O=C(O)C[C@]1(CC(F)(F)F)CCc2cc(-c3cnc(NC(=O)Nc4cccc(C(F)(F)F)c4)cn3)ccc2C1=O

- solubility kinetic at 18 h [1]: 34 µg/mL (≈ 76.8 µM)
SMILES: CCC1(CC(=O)O)CCc2cc(-c3ccc(NC(=O)Nc4ccccc4)cc3)ccc2C1=O (configuration not stated)

- solubility kinetic at 18 h [1]: 103 µg/mL (≈ 233 µM)
SMILES: Cc1cccc(NC(=O)Nc2ccc(-c3ccc4c(c3)CCC(C)(CC(=O)O)C4=O)cc2)c1 (configuration not stated)

- solubility kinetic at 18 h [1]: 125 µg/mL (≈ 244 µM)
- bioavailability [4]: 51%
SMILES: CC[C@@]1(CC(=O)O)CCc2cc(-c3ccc(NC(=O)Nc4ccc(F)c(F)c4)cc3Cl)ccc2C1=O

- solubility kinetic at 18 h [1]: 54 µg/mL (≈ 126 µM)
SMILES: CC1(CC(=O)O)CCc2cc(-c3ccc(NC(=O)Nc4ccccc4)cc3)ccc2C1=O (configuration not stated)

- solubility kinetic at 18 h [1]: 13 µg/mL (≈ 29.1 µM)
SMILES: CC1(CC(=O)O)CCc2cc(-c3ccc(NC(=O)Nc4cccc(F)c4)cc3)ccc2C1=O (configuration not stated)

SMILES: CCC1(CC(=O)O)CCc2cc(-c3ccc(N)cc3)ccc2C1=O (configuration not stated)
- Activity (Salmonella typhimurium [5]): Toxic
- Activity (Salmonella typhimurium [6]): Toxic
- Activity (Salmonella typhimurium [7]): Toxic
- Activity (Salmonella typhimurium [8]): Toxic
- Activity (Escherichia coli [9]): Toxic
- Activity (Salmonella typhimurium [10]): Toxic
- Activity (Salmonella typhimurium [11]): Toxic
- Activity (Salmonella typhimurium [12]): Toxic
- Activity (Salmonella typhimurium [13]): Toxic
- Activity (Escherichia coli [14]): Toxic

- solubility kinetic at 18 h [1]: 78 µg/mL (≈ 153 µM)
- inhibition [2]: 75%
- clearance [15]: 42.3 mL/min/kg
- Vd [16]: 2.4 L/kg
- half-life [17]: 2.6 h
- bioavailability [18]: 54%
- clearance [19]: 6.3 mL/min/kg
- Vd [20]: 1 L/kg
- half-life [21]: 3.9 h
- bioavailability [4]: 87%
- clearance [22]: 4.6 mL/min/kg
- Vd [23]: 0.6 L/kg
- half-life [24]: 4.6 h
- bioavailability [25]: 149%
SMILES: CC[C@@]1(CC(=O)O)CCc2cc(-c3ccc(NC(=O)Nc4cccc(C(F)(F)F)c4)cc3)ccc2C1=O
- inhibition in vivo at 0.03 mg/kg (Mus musculus [26]): 19%
- inhibition in vivo at 0.1 mg/kg (Mus musculus [27]): 33%
- inhibition in vivo at 0.3 mg/kg (Mus musculus [28]): 60%
- inhibition in vivo at 1 mg/kg (Mus musculus [29]): 71%
- inhibition in vivo at 3 mg/kg (Mus musculus [30]): 91%
- inhibition in vivo at 10 mg/kg (Mus musculus [31]): 99%
- Activity (Salmonella typhimurium [5]): Non-Toxic
- Activity (Salmonella typhimurium [6]): Non-Toxic
- Activity (Salmonella typhimurium [7]): Non-Toxic
- Activity (Salmonella typhimurium [8]): Non-Toxic
- Activity (Escherichia coli [9]): Non-Toxic
- Activity (Salmonella typhimurium [10]): Non-Toxic
- Activity (Salmonella typhimurium [11]): Non-Toxic
- Activity (Salmonella typhimurium [12]): Non-Toxic
- Activity (Salmonella typhimurium [13]): Non-Toxic
- Activity (Escherichia coli [14]): Non-Toxic
- ED50 (Mus musculus [32]): 0.23 mg/kg

- solubility kinetic at 18 h [1]: 6 µg/mL (≈ 13.1 µM)
SMILES: CCC1(CC(=O)O)CCc2cc(-c3ccc(NC(=O)Nc4cccc(C)c4)cc3)ccc2C1=O (configuration not stated)

- solubility kinetic at 18 h [1]: 58 µg/mL (≈ 140 µM)
SMILES: O=C(O)CC1CCc2cc(-c3ccc(NC(=O)Nc4ccccc4)cc3)ccc2C1=O (configuration not stated)

- solubility kinetic at 18 h [1]: 36 µg/mL (≈ 78.9 µM)
SMILES: CCC1(CC(=O)O)CCc2cc(-c3ccc(NC(=O)Nc4ccc(C)cc4)cc3)ccc2C1=O (configuration not stated)

- solubility kinetic at 18 h [1]: 75 µg/mL (≈ 162 µM)
SMILES: CC1(CC(=O)O)CCc2cc(-c3ccc(NC(=O)Nc4cccc(Cl)c4)cc3)ccc2C1=O (configuration not stated)
